Experiment [1] deals with T1, Farnesyl pyrophosphate synthase (Homo sapiens, UniProt P14324).
T1 sequence (P14324 whole entry): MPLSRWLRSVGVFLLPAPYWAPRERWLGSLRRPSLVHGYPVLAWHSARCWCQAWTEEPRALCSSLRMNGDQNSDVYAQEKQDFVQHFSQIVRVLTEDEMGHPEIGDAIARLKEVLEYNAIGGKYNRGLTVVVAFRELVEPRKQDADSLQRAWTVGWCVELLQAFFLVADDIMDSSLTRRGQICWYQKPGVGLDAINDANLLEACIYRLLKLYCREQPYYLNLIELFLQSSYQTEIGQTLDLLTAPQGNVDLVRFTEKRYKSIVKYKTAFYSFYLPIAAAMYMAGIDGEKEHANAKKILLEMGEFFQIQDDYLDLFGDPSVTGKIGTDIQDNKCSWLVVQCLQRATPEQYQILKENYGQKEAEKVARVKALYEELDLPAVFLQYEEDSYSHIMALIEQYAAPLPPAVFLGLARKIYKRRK
Description: Inhibition of human recombinant N-terminal-His6 tagged FPPS expressed in Escherichia coli BL21 using [14C]IPP and GPP as substrate incubated for 10 mins prior to substrate addition measured after 10 mins by scintillation counting.

Experiment [2] has as its target T1, Farnesyl pyrophosphate synthase. Description: Inhibition of human recombinant N-terminal-His6 tagged FPPS expressed in Escherichia coli BL21 using [3H]IPP and GPP as substrate measured after 20 mins by liquid scintillation counting.
A short description of experiment [3]: Antiproliferative activity against human KMS-28PE after 72 hrs by MTT assay. Type of experiment: functional.
The nature of experiment [4]: Antiproliferative activity against human JJN-3 after 72 hrs by MTT assay. In kind it is functional. Particulars: JJN-3, 72 h. (In general: Tetrazolium dyes change colour on reduction, which living cells bring about.)
In experiment [5] the target is T1, Farnesyl pyrophosphate synthase. Description: Inhibition of human FPPS using […] as substrate incubated for 30 mins prior to substrate addition measured after 20 mins by scintillation counting.
Experiment [6] is described as follows: Induction of apoptosis in human KMS-28PE cells assessed as late apoptotic cells at 100 uM after 48 hrs by AnnexinV/7AAD staining-based flow cytometric assay (reference value: 5.18%). Type of experiment: functional. In general terms: Flow cytometry measures light scatter and fluorescence of single cells or particles in a stream.
The nature of experiment [7]: Antiproliferative activity against human […] after 72 hrs by MTT assay. In kind it is functional. The method, boiled down: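 Cells seeded at 10,000/well and rested 2 h, then given compound diluted in culture medium as a half-log series spanning 100 nM–333 μM. Incubated 72 h at 37 °C in 5% CO2. MTT read at OD490.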
Experiment [8] can be described thus: Induction of apoptosis in human KMS-28PE cells assessed as viable cells at 100 uM after 48 hrs by AnnexinV/7AAD staining-based flow cytometric assay (reference value: 93%). In kind it is functional. Particulars: read-out: Activity.
In the next experiment the test system is RPMI-8226. Description: Inhibition of ERK protein expression level in human RPMI8226 cells at 100 uM up to 20 mins by Western blot analysis. In kind it is functional, cell-based. In a few lines:
(§1)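 RPMI8226 cells serum-starved overnight, then stimulated with 10% FBS with or without 100 μM inhibitor for 0 (starved only), 10 and 20 min. Washed in ice-cold PBS/BSA and lysed in Triton/deoxycholate buffer with protease inhibitors. ERK and pERK detected by Western blot with HRP secondary antibodies and ECL chemiluminescence.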
On the technique in general: A western blot detects proteins with antibodies after separation by electrophoresis.

The target of experiment [9] is T2, Farnesyl pyrophosphate synthase (Homo sapiens) (UniProt P14324).
T2 sequence (whole entry): T1 sequence (P14324 whole entry)
In words: Inhibition of FPPS in human RPMI8226 cells assessed as inhibition of Ras-mediated ERK phosphorylation at 100 uM up to 20 mins by Western blot analysis. Type of experiment: cell-based. The conditions noted are these: RPMI-8226. The method, boiled down: as §1

Experiment [10] can be described thus: Induction of apoptosis in human KMS-28PE cells assessed as early apoptotic cells at 1 uM after 48 hrs by AnnexinV/7AAD staining-based flow cytometric assay (reference value: 1.44%). Type of experiment: functional.
The nature of experiment [11]: Induction of apoptosis in human KMS-28PE cells assessed as necrotic cells at 1 uM after 48 hrs by AnnexinV/7AAD staining-based flow cytometric assay (reference value: 0.36%). In kind it is functional.
Experiment [12] can be described thus: Induction of apoptosis in human KMS-28PE cells assessed as late apoptotic cells at 1 uM after 48 hrs by AnnexinV/7AAD staining-based flow cytometric assay (reference value: 5.18%). In kind it is functional.
The nature of experiment [13]: Induction of apoptosis in human KMS-28PE cells assessed as early apoptotic cells at 100 uM after 48 hrs by AnnexinV/7AAD staining-based flow cytometric assay (reference value: 1.44%). Type of experiment: functional.
A short description of experiment [14]: Induction of apoptosis in human KMS-28PE cells assessed as viable cells at 1 uM after 48 hrs by AnnexinV/7AAD staining-based flow cytometric assay (reference value: 93%). In kind it is functional. The conditions noted are these: read-out: Activity.
A short description of experiment [15]: Induction of apoptosis in human KMS-28PE cells assessed as necrotic cells at 100 uM after 48 hrs by AnnexinV/7AAD staining-based flow cytometric assay (reference value: 0.36%). Type of experiment: functional.

The source of these data is ChEMBL document CHEMBL2046409, “Design and synthesis of active site inhibitors of the human farnesyl pyrophosphate synthase: apoptosis and inhibition of ERK phosphorylation in multiple myeloma cells” (J Med Chem, 2012).

pEC50, pIC50: −log10 of the molar value. The source made the active and inactive calls. The calls are words filed in the database; no cut-off is given here.

One may read the pIC50 as the negative decadic logarithm of the IC50, by convention in mol/L. Regarding `CC(C)=CCC/C(C)=C/CC(C/C=C(\C)CCC=C(C)C)(P(=O)(O)O)P(=O)(O)O` [DIGERANYL BISPHOSPHONATE], in [1], the negative logarithm of the IC50 (pIC50) is less than 5.00.

In the case of `O=P(O)(O)C(Nc1cc(-c2ccc(OC3CCC3)cc2)ccn1)P(=O)(O)O`, the pIC50 in experiment [2] was 5.68; in experiment [1] it was 7.46.

For orientation: pEC50 means the EC50 on a negative log10 scale, so that one unit is a factor of ten. A high value points to a low EC50. Consider `O=P(O)(O)C(O)(Cc1cccnc1)P(=O)(O)O` [RISEDRONIC ACID], for which the pEC50 is 4.97 in experiment [3] and 5.00 in experiment [4].

On to `Cc1ccc(-c2ccnc(NC(P(=O)(O)O)P(=O)(O)O)c2)cc1`, for which the pIC50 in [1] was 7.46.

Consider `O=P(O)(O)C(F)(Cc1cncc(-c2ccc3[nH]ncc3c2)c1)P(=O)(O)O`, for which the pIC50 in experiment [1] was 6.28.

As to `O=P(O)(O)C(Nc1cc(-c2ccc3[nH]ncc3c2)ccn1)P(=O)(O)O`, in experiment [1], the negative-log IC50 (pIC50) is 6.37.

For `O=P(O)(O)C(F)(Cc1cncc(-c2ccccc2)c1)P(=O)(O)O`, the pIC50 in experiment [1] is 6.94.

`CCCCCCCCCCOc1ccc[n+](CC(P(=O)([O-])O)P(=O)(O)O)c1` (stereo not drawn) showed a pIC50 in experiment [5] of 7.00.

`O=P(O)(O)C(Nc1cc(-c2ccc(OC3CCCC3)cc2)ccn1)P(=O)(O)O`: the negative logarithm of the IC50 (pIC50) in [2] is 6.11; in experiment [1], 7.49. The Activity in experiment [6] turned out to be 9.15%; in experiment [10], 1.81%; in experiment [11], 0.4%; in [12], 5.94%; in experiment [13], 5.64%; in experiment [15] it was 0.46%. For the same compound, the figures for the pEC50 in [7], in experiment [3] and in [4] were 5.44, 5.49 and 5.07, respectively. Besides, in [8], the viability at 100 µM was 84.8%. The inhibition result in the experiment with RPMI-8226 is “inactive”. The inhibition entry in experiment [9] is “Active”. The viability at 1 µM in experiment [14] is 91.8%.

For `O=P(O)(O)C(O)(Cn1ccnc1)P(=O)(O)O` [ZOLEDRONIC ACID], the pEC50 in experiment [7] was 4.98; in [3] it was 5.19; in experiment [4], 5.03.
